In brackets after ≈: the same amount, converted by molar mass.
Key:
[1] = target: Botulinum neurotoxin type A (Clostridium botulinum, UniProt P0DPI0)
[2] = Aqueous solubility of the compound at pH 1 after 24 hrs by shake flask method; assay type: physicochemical
Procedure, shortened: (§1)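 Miniaturized shake-flask method: analyte at 1.0 mM in aqueous solution at pH 1.0 or 6.8, shaken gently (600 rpm) in a syringeless filter at room temperature for 24 h. Filtrate was collected after a further 30 min, diluted in 50:50 MeCN/water with 0.1% formic acid, and analysed by LC–MS/MS. Calibration range was 0.05–12.5 μM at pH 6.8 and 5.0–25000 μM at pH 1.0.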

[3] = Aqueous solubility of the compound at pH 6.8 after 24 hrs by shake flask method; assay type: physicochemical; settings: buffer, pH 6.8, 24 h
Procedure, shortened: as §1

Plasma [4] = assay: Metabolic stability in Sprague-Dawley rat plasma assessed as compound remaining at 1 uM measured at 3 hrs by LC-MS/MS analysis; assay type: ADME, cell-free
Procedure, shortened: (§2)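 Compound at 1.0 μM was incubated in plasma at 37 °C and sampled at 0, 1, 3, 5 and 24 h. Proteins were precipitated with cold acetonitrile containing internal standard, and samples were analysed by LC–MS/MS for percent remaining. Half-life came from regression analysis.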

Plasma [5] = assay: Half life in Sprague-Dawley rat plasma at 1 uM by LC-MS/MS analysis; assay type: ADME, cell-free
Procedure, shortened: as §2

Liver microsome [6] = assay: Half life in Sprague-Dawley rat liver microsomes at 1 uM by reversed phase LC/MS analysis; assay type: ADME
Procedure, shortened: (§3)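 Liver microsomes were from humans (pooled from 10 male donors) or male Sprague–Dawley rats aged 8–10 weeks. Incubations used 0.125 mg/mL total protein and 1.0 μM drug at 37 °C, sampled at 0, 5, 15, 30 and 60 min. Parent-to-product transitions were read by reversed-phase LC with triple quadrupole MS, and % remaining was taken relative to time zero. t1/2 = −ln(2)/k, with k from log–linear regression.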

Liver microsome [7] = assay: Drug metabolism in Sprague-Dawley rat liver microsomes assessed as metabolic rate at 1 uM by reversed phase LC/MS analysis; assay type: ADME
Procedure, shortened: as §3

Plasma [8] = assay: Half life in human plasma at 1 uM by LC-MS/MS analysis; assay type: ADME, cell-free
Procedure, shortened: as §2

Liver microsome [9] = assay: Half life in human liver microsomes at 1 uM by reversed phase LC/MS analysis; assay type: ADME
Procedure, shortened: as §3

Liver microsome [10] = assay: Drug metabolism in human liver microsomes assessed as metabolic rate at 1 uM by reversed phase LC/MS analysis; assay type: ADME
Procedure, shortened: as §3

Chain of Botulinum neurotoxin type A (P0DPI0 2-448 limits assumed): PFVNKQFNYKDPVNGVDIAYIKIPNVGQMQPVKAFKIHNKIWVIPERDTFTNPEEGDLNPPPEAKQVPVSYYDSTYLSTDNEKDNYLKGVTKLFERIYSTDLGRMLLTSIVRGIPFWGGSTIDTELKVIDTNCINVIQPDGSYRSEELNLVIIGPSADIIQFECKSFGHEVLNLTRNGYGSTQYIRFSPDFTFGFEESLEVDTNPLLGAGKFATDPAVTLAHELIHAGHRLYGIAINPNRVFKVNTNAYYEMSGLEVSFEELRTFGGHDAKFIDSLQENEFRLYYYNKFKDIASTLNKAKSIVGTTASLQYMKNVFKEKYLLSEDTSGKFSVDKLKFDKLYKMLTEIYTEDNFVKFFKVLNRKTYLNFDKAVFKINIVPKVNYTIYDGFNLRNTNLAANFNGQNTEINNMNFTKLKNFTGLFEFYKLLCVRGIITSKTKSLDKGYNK

| Compound | IC50 [1] [nM] | also measured |
| --- | --- | --- |
| Cc1cccc(NC(c2ccc(C)s2)c2ccc3ccc(C)nc3c2O)n1 (stereo not given) | > 100000 |  |
| Cc1ccc(C(Nc2ccccn2)c2ccc3cccnc3c2O)cc1 (stereo not given) | 2500 |  |
| CCCC(=O)NC(c1ccccc1Cl)c1ccc2cccnc2c1O (stereo not given) | > 100000 |  |
| COc1cccc(C(NC(C)=O)c2ccc3cccnc3c2O)c1 (stereo not given) | > 100000 |  |
| Oc1c(C(Nc2ccccn2)c2ccccc2)ccc2cccnc12 (stereo not given) | 2200 | solubility thermodynamic at 24 h [2]: 1170 µM (≈ 384 µg/mL); solubility [3]: 0.078 µM (≈ 0.0255 µg/mL); Stability (Plasma [4]): 67.3%; t1/2 (Plasma [5]): 13.5 h; t1/2 (Liver microsome [6]): 8.6 min; Drug metabolism (Liver microsome [7]): 0.637 µM/min/mg; t1/2 (Plasma [8]): 11.4 h; t1/2 (Liver microsome [9]): 0.493 h; Drug metabolism (Liver microsome [10]): 0.186 µM/min/mg |
| CC(C)Oc1c(C(Nc2ccccn2)c2ccccc2)ccc2cccnc12 (stereo not given) | > 100000 |  |
| CC(C)C(=O)NC(c1ccccc1Cl)c1ccc2cccnc2c1O (stereo not given) | > 100000 |  |
| O=C(NC(c1ccccc1Cl)c1ccc2cccnc2c1O)c1ccccc1 (stereo not given) | 800 |  |
| Cc1ccccc1C(Nc1ccccn1)c1ccc2cccnc2c1O (stereo not given) | 3600 |  |
| Cc1ccc2ccc(C(Nc3ccccn3)c3ccccc3C)c(O)c2n1 (stereo not given) | 1600 |  |
| Cc1cccc(NC(c2ccccc2[N+](=O)[O-])c2ccc3ccc(C)nc3c2O)n1 (stereo not given) | 10700 |  |
| Cc1ccnc(NC(c2ccccc2[N+](=O)[O-])c2ccc3ccc(C)nc3c2O)c1 (stereo not given) | 900 |  |
| Cc1ccnc(NC(c2ccccn2)c2ccc3cccnc3c2O)c1 (stereo not given) | 13400 |  |
| Cc1ccnc(NC(c2ccccn2)c2ccc3ccc(C)nc3c2O)c1 (stereo not given) | 2100 |  |
| Cc1ccnc(NC(c2cccc([N+](=O)[O-])c2)c2ccc3cccnc3c2O)c1 (stereo not given) | 4600 |  |
| Cc1ccnc(NC(c2cccc([N+](=O)[O-])c2)c2ccc3ccc(C)nc3c2O)c1 (stereo not given) | 1100 |  |

| Compound | IC50 [1] [nM] | also measured |
| --- | --- | --- |
| Cc1ccc2ccc(C(Nc3ccccn3)c3cccc(OCc4ccccc4)c3)c(O)c2n1 (stereo not given) | 1400 |  |
| Cc1cccc(NC(c2cccc(OCc3ccccc3)c2)c2ccc3ccc(C)nc3c2O)n1 (stereo not given) | 3500 |  |
| COc1cccc(C(Nc2cc(C)ccn2)c2ccc3ccc(C)nc3c2O)c1 (stereo not given) | 2000 |  |
| Cc1ccnc(NC(c2ccc(Cl)c(Cl)c2)c2ccc3cccnc3c2O)c1 (stereo not given) | 1500 |  |
| Cc1ccnc(NC(c2ccc(Cl)c(Cl)c2)c2ccc3ccc(C)nc3c2O)c1 (stereo not given) | 1200 |  |
| COc1ccc(C(Nc2ccccn2)c2ccc3cccnc3c2O)cc1OC (stereo not given) | 6200 |  |
| COc1ccc(C(Nc2ccccn2)c2ccc3ccc(C)nc3c2O)cc1OC (stereo not given) | 3000 |  |
| Oc1c(C(Nc2ccccn2)c2ccc(F)cc2)ccc2cccnc12 (stereo not given) | 7100 |  |
| Cc1ccc2ccc(C(Nc3ccccn3)c3ccc(F)cc3)c(O)c2n1 (stereo not given) | 2800 |  |
| Cc1ccc(C(Nc2ccccn2)c2ccc3ccc(C)nc3c2O)cc1 (stereo not given) | 2100 |  |
| CC(=O)NC(c1ccc(C)cc1)c1ccc2cccnc2c1O (stereo not given) | > 100000 |  |
| CC(=O)NC(c1ccc(N(C)C)cc1)c1ccc2cccnc2c1O (stereo not given) | > 100000 |  |
| CN(C)c1ccc(C(NC(=O)Cc2ccccc2)c2ccc3cccnc3c2O)cc1 (stereo not given) | 7100 |  |
| Cc1ccnc(NC(c2ccc(N(C)C)cc2)c2ccc3cccnc3c2O)c1 (stereo not given) | 3500 |  |
| Cc1ccnc(NC(c2ccc(N(C)C)cc2)c2ccc3ccc(C)nc3c2O)c1 (stereo not given) | 2500 |  |

Reference: ChEMBL document CHEMBL3112564, “Identification of clinically viable quinolinol inhibitors of botulinum neurotoxin A light chain” (J Med Chem, 2014)
